Experimental data: ChEMBL document CHEMBL1125226, “Antineoplastic activity of didemnin congeners: nordidemnin and modified chain analogues” (1991)
Converted amounts (≈) assume the structure as drawn.

How the values were obtained:
L1210 [1] = test: In vitro cytostatic activity determined on L1210 leukemia cells at 48 hours.; format: functional; details: Mus musculus, L1210, 48 h; read-out: ID50 (the source's name)
How it was run: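 Log-phase L1210 cells were seeded at 0.8 × 10⁵ cells/mL in RPMI 1640 with 20% heat-inactivated horse serum, 2 mmol/L L-glutamine, streptomycin and penicillin. Drugs in ethanol (0.5% final) were tested at several concentrations.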

B16 [2] = test: Antitumor activity against B16 melanoma from B6 D2 F1 female mice(T/C) was evaluated from the median survival time of treated mice (T) over that of control mice (C) at a dose of 0.03 mg/kg/day; format: functional, Mus musculus
How it was run: (§1)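 B6D2F1 female mice (C57BL/6 ♀ × DBA/2 ♂) implanted ip on day 0 with 0.5 mL of B16 tumor suspension (1 g homogenized in 9 mL 0.9% saline). Dosing ip on days 1, 5 and 9. Day-5 survivors give toxicity. Median survival of treated vs control mice gives T/C%, with ≥125% significant.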

B16 [3] = test: Antitumor activity against B16 melanoma from B6 D2 F1 female mice as Median survival time of treated mice at a dose of 0.25 mg/kg/day (repeated ip injections, day 1-9); format: functional, Mus musculus; details: route intraperitoneal
How it was run: (§2)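 B16 melanoma homogenate (1 g tumor in 9 mL 0.9% saline), 0.5 mL implanted ip on day 0 in B6D2F1 female mice (C57BL/6 ♀ × DBA/2 ♂). Treatment ip once daily from day 1 to day 9. Toxicity scored as survivors on day 5. Median survival recorded and T/C computed as treated/control median survival, ≥125% significant.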

L1210 [4] = test: Antitumor activity against L1210 Lymphoid Leukemia from CDF1 female mice (T/C) as median survival time of treated mice (T) over that of control mice (C) at a dose of 0.50 mg/kg/day; format: functional, Mus musculus
How it was run: (§3)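 L1210 leukemia, 10⁵ cells ip on day 0 into CDF1 female mice (BALB/c ♀ × DBA/2 ♂). Drug in 2% methanol given ip on days 1, 5 and 9, 10 mice per group. Survivors and body weight recorded on days 1 and 5, with toxicity as survivors on day 5. Deaths followed for 30 days. T/C = treated/control median survival time, significant at ≥125%.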

P388 [5] = test: Antitumor activity against P388 Leukemia from CDF1 female mice evaluated as the number of survivors on day 5 at a dose of 0.75 mg/kg/day; format: functional, Mus musculus
How it was run: (§4)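 CDF1 female mice (BALB/c × DBA/2) inoculated ip with 10⁶ P388 cells on day 0. Drug given ip in 2% methanol on days 1, 5 and 9. Ten mice per dose group, with a larger control group. Body weight and survival were recorded on days 1 and 5, with toxicity taken as survivors on day 5. Mortality was followed for 30 days to give median survival time.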

B16 [6] = test: Antitumor activity against B16 melanoma from B6 D2 F1 female mice(T/C) as median survival time of treated mice (T) over that of control mice (C) at a dose of 0.25 mg/kg/day (repeated ip injections, day 1-9); format: functional, Mus musculus; details: route intraperitoneal; how it was run: as §2
B16 [7] = test: Antitumor activity against B16 melanoma from B6 D2 F1 female mice evaluated as average weight change of animals between day 1 and day 5 after tumor implementation at a dose of 0.03 mg/kg/day; format: functional, Mus musculus
How it was run: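 B16 melanoma in B6D2F1 female mice: 0.5 mL of tumor homogenate (1 g in 9 mL 0.9% saline) was given ip on day 0. Ip dosing was on days 1, 5 and 9. The readout was the average body weight change between day 1 and day 5 after tumor implantation.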

B16 [8] = test: Antitumor activity against B16 melanoma from B6 D2 F1 female mice(T/C) was evaluated from the median survival time of treated mice (T) over that of control mice (C) at a dose of 0.06 mg/kg/day; format: functional, Mus musculus; how it was run: as §1
L1210 [9] = test: Antitumor activity against L1210 Lymphoid Leukemia from CDF1 female mice as Median survival time of treated mice at a dose of 1.0 mg/kg/day; format: functional, Mus musculus; how it was run: as §3
L1210 [10] = test: Antitumor activity against L1210 Lymphoid Leukemia from CDF1 female mice evaluated as the number of survivors on day 5 at a dose of 0.50 mg/kg/day; format: functional, Mus musculus; how it was run: as §3
L1210 [11] = test: Antitumor activity against L1210 Lymphoid Leukemia from CDF1 female mice as average weight change of animals between day 1 and day 5 after tumor implementation at a dose of 0.50 mg/kg/day; format: functional, Mus musculus
How it was run: (§5)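 CDF1 female mice (BALB/c × DBA/2) received 10⁵ L1210 cells ip on day 0. Drug was dissolved in 2% methanol and given ip on days 1, 5 and 9, to 10 mice per group. Weights were taken on days 1 and 5, and the mean change was reported.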

B16 [12] = test: Antitumor activity against B16 melanoma from B6 D2 F1 female mice(T/C) was evaluated from the median survival time of treated mice (T) over that of control mice (C) at a dose of 0.25 mg/kg/day; format: functional, Mus musculus; how it was run: as §1
B16 [13] = test: Antitumor activity against B16 melanoma from B6 D2 F1 female mice evaluated as Median survival time of treated mice at a dose of 0.06 mg/kg/day; format: functional, Mus musculus; how it was run: as §1
L1210 [14] = test: Antitumor activity against L1210 Lymphoid Leukemia from CDF1 female mice as average weight change of animals between day 1 and day 5 after tumor implementation at a dose of 0.25 mg/kg/day; format: functional, Mus musculus; how it was run: as §5
B16 [15] = test: Antitumor activity against B16 melanoma from B6 D2 F1 female mice evaluated as Median survival time of treated mice at a dose of 0.06 mg/kg/day (repeated ip injections, day 1-9); format: functional, Mus musculus; details: route intraperitoneal; how it was run: as §2
P388 [16] = test: Antitumor activity against P388 Leukemia from CDF1 female mice evaluated as Median survival time of treated mice at a dose of 0.50 mg/kg/day; format: functional, Mus musculus; how it was run: as §4
P388 [17] = test: Antitumor activity (T/C) was evaluated from the median survival time of treated mice (T) over that of control mice (C) at a dose of 0.75 mg/kg/day; format: functional, Mus musculus
How it was run: (§6)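 CDF1 female mice (BALB/c ♀ × DBA/2 ♂) given 10⁶ P388 cells ip on day 0. Drug in 2% methanol given ip on days 1, 5 and 9, 10 mice per group and more controls. Toxicity is survivors on day 5, with weight change between days 1 and 5. Mortality followed 30 days. T/C% is treated over control median survival (NCI method), significant at ≥125%.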

P388 [18] = test: Antitumor activity (T/C) was evaluated from the median survival time of treated mice (T) over that of control mice (C) at a dose of 0.25 mg/kg/day; format: functional, Mus musculus; how it was run: as §6
B16 [19] = test: Antitumor activity against B16 melanoma from B6 D2 F1 female mice as average weight change of animals between day 1 and day 5 after tumor implementation at a dose of 0.03 mg/kg/day (repeated ip injections, day 1-9); format: functional, Mus musculus; details: route intraperitoneal
How it was run: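 B6D2F1 female mice (C57BL/6 × DBA/2) were implanted ip on day 0 with 0.5 mL of B16 suspension (1 g tumor homogenized in 9 mL 0.9% saline). Ip treatment was given once daily, day 1 to day 9. Body weight was recorded on days 1 and 5 after implantation, and the mean change per group was reported.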

B16 [20] = test: Antitumor activity against B16 melanoma from B6 D2 F1 female mice evaluated as the number of survivors on day 5 at a dose of 0.03 mg/kg/day; format: functional, Mus musculus; how it was run: as §1
P388 [21] = test: Average weight change of animals between day 1 and day 5 after tumor implementation at a dose of 0.03 mg/kg/day; format: functional, Mus musculus
How it was run: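 P388 leukemia: CDF1 female mice were inoculated ip with 10⁶ cells on day 0. Treatment in 2% methanol was given ip on days 1, 5 and 9, with 10 mice per group and a larger control group. Body weight was recorded on days 1 and 5 post-implant, and the average change was reported.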

## COc1ccc(C[C@H]2C(=O)O[C@H](C)[C@H](NC(=O)[C@@H](CC(C)C)N(C)C(=O)C3CCCN3C(=O)[C@@H](C)O)C(=O)NC(C(C)C)[C@H](O)CC(=O)O[C@@H](C(C)C)C(=O)[C@H](C)C(=O)N[C@@H](CC(C)C)C(=O)N3CCC[C@H]3C(=O)N2C)cc1 (stereo partly specified) [NORDIDEMNIN]
L1210 [1]
  IC50: 1.9 ng/mL (≈ 1.73 nM)
B16 [2]
  T/C: 101%
B16 [3]
  median survival time, days: 29.8
L1210 [4]
  T/C: 117%
P388 [5]
  Toxicity: 1
B16 [6]
  T/C: 157%
B16 [7]
  Body weight change: 0 g
B16 [8]
  T/C: 116%
L1210 [9]
  median survival time, days: 11.2
L1210 [10]
  Toxicity: 1
L1210 [11]
  Body weight change: -0.9 g
B16 [12]
  T/C: 142%
B16 [13]
  median survival time, days: 22
L1210 [14]
  Body weight change: 0 g
B16 [15]
  median survival time, days: 27.8
P388 [16]
  median survival time, days: 17.9
P388 [17]
  T/C: 175%
P388 [18]
  T/C: 142%
B16 [19]
  Body weight change: -0.1 g
B16 [20]
  Toxicity: 1
P388 [21]
  Body weight change: 0 g
